Assay results reported in ChEMBL document CHEMBL1811864 (Bioorg Med Chem, 2011).

What was measured:
[1] = molecular target: T1, Transcriptional activator protein LasR (Pseudomonas aeruginosa (strain ATCC 15692 / PAO1 / 1C / PRS 101 / LMG12228)) (UniProt P25084); assay: Antagonist activity at Pseudomonas aeruginosa PAO1 MW1 (pUM15) LasR assessed as inhibition of OdDHL-induced quorum sensing activation at 10 uM after 8 hrs by […] relative to untreated control; type: functional
T1 sequence (whole entry): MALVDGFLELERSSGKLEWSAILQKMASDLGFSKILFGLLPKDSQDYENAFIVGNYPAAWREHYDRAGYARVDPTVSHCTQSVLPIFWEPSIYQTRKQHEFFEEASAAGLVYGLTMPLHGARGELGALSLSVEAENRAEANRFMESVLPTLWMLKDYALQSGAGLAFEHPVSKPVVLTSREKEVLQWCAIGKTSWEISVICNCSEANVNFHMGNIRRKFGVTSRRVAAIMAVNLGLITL
Procedure, shortened: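 P. aeruginosa PAO1 MW1 (pUM15) lacks functional LasI and carries a LasR-responsive promoter driving YFP, so fluorescence is the read-out. Compounds were tested at 10 µM. […] Background from wells with no compound or AHL was subtracted. Assays were done in triplicate.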

[2] = tested on: Escherichia coli DH5[alpha]; assay: Antagonist activity at Escherichia coli DH5alpha (pJN105L + pSC11) LasR assessed as inhibition of OdDHL-induced quorum sensing activation at 10 uM after 8 hrs by beta-galactosidase reporter gene assay relative to untreated control; type: functional
[3] = tested on: Escherichia coli DH5[alpha]; assay: Agonist activity at Escherichia coli DH5alpha (pJN105L + pSC11) LasR at 10 uM after 8 hrs by beta-galactosidase reporter gene assay relative to OdDHL; type: functional
[4] = Antagonist activity at Escherichia coli DH5alpha (pJN105L + pSC11) LasR assessed as inhibition of OdDHL-induced quorum sensing activation after 8 hrs by beta-galactosidase reporter gene assay; type: functional, Escherichia coli DH5[alpha]
[5] = molecular target: T2, Transcriptional activator protein LuxR (Aliivibrio fischeri) (UniProt P12746); assay: Antagonist activity at Vibrio fischeri ESI 114 (delta-LuxI) LuxR assessed as inhibition of […]-induced quorum sensing activation at 10 uM after 8 hrs by […] relative to untreated control; type: functional
T2 sequence (whole entry): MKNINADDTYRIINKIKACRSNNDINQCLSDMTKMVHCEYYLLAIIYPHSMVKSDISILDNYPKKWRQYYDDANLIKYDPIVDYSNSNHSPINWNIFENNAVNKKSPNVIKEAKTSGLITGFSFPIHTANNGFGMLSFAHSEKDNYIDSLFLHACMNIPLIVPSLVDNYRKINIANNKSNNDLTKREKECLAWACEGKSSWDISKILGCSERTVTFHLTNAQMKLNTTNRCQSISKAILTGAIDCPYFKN

[6] = molecular target: T2, Transcriptional activator protein LuxR (Aliivibrio fischeri); assay: Agonist activity at Vibrio fischeri ESI 114 (delta-LuxI) LuxR at 10 uM after 8 hrs by […] relative to […]; type: functional
Procedure, shortened: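 V. fischeri ESI 114 lacking LuxI synthase but keeping its native lux operon; LuxR activity read as luminescence. Compounds were screened at 10 µM alone, without native AHL. Signal was normalized to the native-ligand positive control.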

[7] = molecular target: T3, Transcriptional activator protein TraR (Agrobacterium tumefaciens) (UniProt P33905); assay: Antagonist activity at Agrobacterium tumefaciens WCF (pCF372) TraR assessed as inhibition of […]-induced quorum sensing activation at 10 uM after 8 hrs by beta-galactosidase reporter gene assay relative to untreated control; type: functional
T3 sequence (whole entry): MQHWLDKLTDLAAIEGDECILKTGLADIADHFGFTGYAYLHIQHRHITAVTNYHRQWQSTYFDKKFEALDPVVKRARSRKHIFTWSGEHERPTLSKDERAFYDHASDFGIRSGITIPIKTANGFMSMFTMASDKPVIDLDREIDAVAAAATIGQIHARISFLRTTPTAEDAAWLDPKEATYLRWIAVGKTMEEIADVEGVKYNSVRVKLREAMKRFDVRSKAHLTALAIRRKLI

[8] = molecular target: T3, Transcriptional activator protein TraR (Agrobacterium tumefaciens); assay: Agonist activity at Agrobacterium tumefaciens WCF (pCF372) TraR at 10 uM after 8 hrs by beta-galactosidase reporter gene assay relative to […]; type: functional
[9] = tested on: Pseudomonas aeruginosa; assay: Growth inhibition of Pseudomonas aeruginosa PAO1 MW1 (pUM15) at 10 uM after 4 to 16 hrs; type: organism-based; conditions: in vivo
Procedure, shortened: (§1)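 Bacterial growth was monitored over the reporter gene assay time course (4–16 h) with compounds at 10 µM.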

[10] = tested on: Escherichia coli; assay: Growth inhibition of Escherichia coli DH5alpha (pJN105L + pSC11) at 10 uM after 4 to 16 hrs; type: organism-based, DH5[alpha]; conditions: in vivo; procedure, shortened: as §1
[11] = tested on: Aliivibrio fischeri; assay: Growth inhibition of Vibrio fischeri ESI 114 (delta-LuxI) at 10 uM after 4 to 16 hrs; type: organism-based; conditions: in vivo; procedure, shortened: as §1
[12] = tested on: Agrobacterium tumefaciens; assay: Growth inhibition of Agrobacterium tumefaciens WCF (pCF372) at 10 uM after 4 to 16 hrs; type: organism-based; conditions: in vivo; procedure, shortened: as §1
[13] = molecular target: T1, Transcriptional activator protein LasR (Pseudomonas aeruginosa (strain ATCC 15692 / PAO1 / 1C / PRS 101 / LMG12228)); assay: Agonist activity at Pseudomonas aeruginosa PAO1 MW1 (pUM15) LasR at 10 uM after 8 hrs by YFP fluorescence reporter gene assay relative to OdDHL
[14] = molecular target: T4, Transcriptional activator protein LuxR (Aliivibrio fischeri, UniProt P12746); assay: Antagonist activity at Vibrio fischeri ESI 114 (delta-LuxI) LuxR assessed as inhibition of OHHL-induced quorum sensing activation after 8 hrs by […]
T4 sequence (P12746 whole entry): T2 sequence (whole entry)

[15] = molecular target: T5, Transcriptional activator protein TraR (Agrobacterium tumefaciens, UniProt P33905); assay: Antagonist activity at Agrobacterium tumefaciens WCF (pCF372) TraR assessed as inhibition of OOHL-induced quorum sensing activation after 8 hrs by beta-galactosidase reporter gene assay
T5 sequence (P33905 whole entry): T3 sequence (whole entry)

[16] = Hydrolytic stability of the compound in Luria-Bertani medium containing Pseudomonas aeruginosa PA01 MW1 (pUM15) assessed as half life by measuring YFP fluorescence; type: physicochemical
[17] = Agonist activity at Escherichia coli DH5alpha (pJN105L + pSC11) LasR after 8 hrs by beta-galactosidase reporter gene assay relative to OdDHL; type: functional, Escherichia coli DH5[alpha]
[18] = molecular target: T6, Transcriptional activator protein LasR (Pseudomonas aeruginosa (strain ATCC 15692 / PAO1 / 1C / PRS 101 / LMG12228), UniProt P25084); assay: Agonist activity at Pseudomonas aeruginosa PAO1 MW1 (pUM15) LasR after 8 hrs by YFP fluorescence reporter gene assay relative to OdDHL
T6 sequence (P25084 whole entry): T1 sequence (whole entry)

[19] = molecular target: T6, Transcriptional activator protein LasR; assay: Agonist activity at Pseudomonas aeruginosa PAO1 MW1 (pUM15) LasR assessed as quorum sensing activation after 8 hrs by […]
[20] = molecular target: T5, Transcriptional activator protein TraR; assay: Agonist activity at Agrobacterium tumefaciens WCF (pCF372) TraR after 8 hrs by beta-galactosidase reporter gene assay relative to OOHL
[21] = molecular target: T4, Transcriptional activator protein LuxR; assay: Agonist activity at Vibrio fischeri ESI 114 (delta-LuxI) LuxR after 8 hrs by […] relative to […]; type: functional

SMILES | inhibition [1] | Activity [3] | inhibition [5] | Activity [6] | inhibition [7] | Activity [8] | Activity [9] | Activity [10] | Activity [11] | Activity [12] | Activity [13] | IC50 [14] | IC50 [15] | half-life [16] | EC50 [17] | other results
CCCCCCC(=O)N[C@H]1CCSC1=O | -8% | 8% | 78% | 0% | 78% | 0% | Non-toxic | Non-toxic | Non-toxic | Non-toxic | 0% | 0.31 µM | 10 µM | – | – | inhibition [2]: 78%; IC50 [4]: 0.79 µM
CCCCCCCCCC(=O)CC(=O)N[C@H]1CCOC1=O | – | – | – | – | – | – | – | – | – | – | – | – | – | 48.2 h | – | –
CCCC(=O)CC(=O)N[C@H]1CCSC1=O | – | 96% | 62% | 0% | 93% | 1% | Non-toxic | Non-toxic | Non-toxic | Non-toxic | 76% | – | 3.2 µM | – | 0.13 µM | EC50 [18]: 13 µM; EC50 [19]: 13 µM
CCCCCC(=O)CC(=O)N[C@H]1CCSC1=O | -8% | – | 99% | 0% | – | 50% | Non-toxic | Non-toxic | Non-toxic | Non-toxic | 3% | 0.35 µM | – | – | – | EC50 [20]: 20 µM
O=C(Cc1cccc([N+](=O)[O-])c1)N[C@H]1CCSC1=O | -7% | 82% | 19% | 21% | 33% | 1% | Non-toxic | Non-toxic | Non-toxic | Non-toxic | 5% | – | – | – | 4.1 µM | EC50 [21]: 11 µM
CCCCCCCCCC(=O)CC(=O)N[C@H]1CCSC1=O | – | 94% | 99% | 0% | 92% | 1% | Non-toxic | Non-toxic | Non-toxic | Non-toxic | 88% | 0.45 µM | – | 82.3 h | 0.092 µM | –
